Drawing on ChEMBL document CHEMBL3758101, “Synthesis and biological evaluation of fluorinated 1,5-diarylpyrrole-3-alkoxyethyl ether derivatives as selective COX-2 inhibitors endowed with anti-inflammatory activity” (Eur J Med Chem, 2016), this text covers Activity, Ratio IC50 and IC50 for 1 molecule.

Data set [1] deals with Rattus norvegicus. Briefly: Antiinflammatory activity in Sprague-Dawley rat model of carrageenan-induced […] at 10 mg/kg, po administered 2 hrs post carrageenan challenge measured after 120 mins by […] (reference value: 34.5 +/- 4.4 ml). The class given is functional.
For data set [2], the system named is HaCaT. Briefly: Cytotoxicity against human HaCaT cells at 1 to 50 uM after 24 hrs by LDH release assay. Type of data set: cell-based. A digest of the protocol: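 HaCaT cells were grown in high-glucose DMEM with 10% FBS to 80% confluency. They were exposed 24 h to compound at 1–50 µM (final DMSO ≤0.1%). LDH release was expressed as a percentage of Triton X-100 lysis (100%); mean of three experiments.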

In data set [3] the test system is Rattus norvegicus. As to the kind of experiment: Antihyperalgesic effect in Sprague-Dawley rat model of monosodium iodoacetate-induced osteoarthritis assessed as withdrawal threshold at 20 mg/kg, ip administered 14 days post MIA challenge measured after 120 mins by paw pressure test (reference value: 39.2 +/- 4 g). Type of data set: functional. The method, boiled down:
(§1)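 Male Sprague–Dawley rats (200–250 g). MIA (2 mg/25 µL) was injected into the left tibiotarsal joint on day 0 under 2% isoflurane; controls received 25 µL saline. On day 14 compound or vehicle was given at time 0. Paw pressure threshold (g) was read with an analgesimeter using a blunt conical probe on the dorsal paw at 30, 60, 90 and 120 min. Mean ± s.e.m., 6 rats.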

Data set [4] has as its system Rattus norvegicus. Briefly: Antihyperalgesic effect in Sprague-Dawley rat model of monosodium iodoacetate-induced osteoarthritis assessed as withdrawal threshold at 10 mg/kg, ip administered 14 days post MIA challenge measured after 120 mins by paw pressure test (reference value: 39.2 +/- 4 g). The class given is functional. A digest of the protocol:
as §1

Data set [5] concerns Mus musculus. As to the kind of experiment: Antinociceptive activity in CD1 albino mouse model of acetic acid-induced visceral pain assessed as number of writhes at 3 mg/kg, po pretreated for 60 mins before acetic acid challenge measured after 5 mins (reference value: 32.5 +/- 2.4). Type of data set: functional.
The test system of data set [6] is Rattus norvegicus. Briefly: Antihyperalgesic effect in Sprague-Dawley rat model of monosodium iodoacetate-induced osteoarthritis assessed as withdrawal threshold at 20 mg/kg, ip administered 14 days post MIA challenge measured after 30 mins by paw pressure test (reference value: 37.8 +/- 3.3 g). Type of data set: functional. The method, boiled down: as §1
Data set [7] has as its system Rattus norvegicus. As to the kind of experiment: Antiinflammatory activity in Sprague-Dawley rat model of carrageenan-induced […] at 10 mg/kg, po administered 2 hrs post carrageenan challenge measured after 60 mins by […] (reference value: 35.4 +/- 3.6 ml). The class given is functional. In general terms: The carrageenan paw model is a standard test of acute inflammation.

Data set [8] has as its system Mus musculus. As to the kind of experiment: Antinociceptive activity in po dosed CD1 albino mouse model of acetic acid-induced visceral pain assessed as number of writhes pretreated for 30 to 60 mins before acetic acid challenge measured after 5 mins. Type of data set: functional, organism-based.
The test system of data set [9] is Rattus norvegicus. Briefly: Antiinflammatory activity in Sprague-Dawley rat model of carrageenan-induced paw edema assessed as paw volume at 3 mg/kg, po administered 2 hrs post carrageenan challenge measured after 120 mins by plethysmometry (reference value: 34.5 +/- 4.4 ml). The class given is functional.
Data set [10] has as its system Rattus norvegicus. As to the kind of experiment: Antiinflammatory activity in Sprague-Dawley rat model of carrageenan-induced paw edema assessed as volume of paw edema at 10 mg/kg, po administered 2 hrs post carrageenan challenge measured after 60 mins by plethysmometry (reference value: 2.73 +/- 0.07 ml). The class given is functional.
The subject of data set [11] is Mus musculus. Briefly: Antinociceptive activity in CD1 albino mouse model of acetic acid-induced visceral pain assessed as number of writhes at 20 mg/kg, po pretreated for 30 mins before acetic acid challenge measured after 5 mins (reference value: 30.5 +/- 1.7). The class given is functional.
Data set [12] deals with HaCaT. As to the kind of experiment: Antiproliferative activity against human HaCaT cells after 24 hrs by BrdU incorporation assay. Type of data set: functional, cell-based. The method, boiled down: (§2)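 HaCaT human keratinocytes were grown in high-glucose DMEM with 10% FBS and 2 mM L-glutamine at 37 °C and 5% CO2 to 80% confluency. Cells were treated 24 h with compound at 1, 10 or 50 µM (final DMSO ≤0.1%). Proliferation was read by BrdU incorporation as % of DMSO control; three experiments.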

Data set [13] is filed under the species Mus musculus. Briefly: Selectivity ratio of IC50 for mouse COX-1 to IC50 for mouse COX-2. A digest of the protocol:
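In J774 cells, the ratio was taken as COX-1 IC50 over COX-2 IC50. COX-1 activity: 15 min compound pretreatment, then 30 min with 15 µM arachidonic acid. COX-2 activity: 24 h LPS (10 µg/mL) induction with compound. PGE2 was measured by RIA in both; IC50 values came from sigmoidal fits of three experiments.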

Data set [14] relates to Rattus norvegicus. As to the kind of experiment: Antihyperalgesic effect in Sprague-Dawley rat model of monosodium iodoacetate-induced osteoarthritis assessed as withdrawal threshold at 3 mg/kg, ip administered 14 days post MIA challenge measured after 60 mins by paw pressure test (reference value: 36.1 +/- 3.5 g). The class given is functional. A digest of the protocol:
as §1

The test system of data set [15] is Mus musculus. Briefly: Antinociceptive activity in CD1 albino mouse model of acetic acid-induced visceral pain assessed as number of writhes at 10 mg/kg, po pretreated for 60 mins before acetic acid challenge measured after 5 mins (reference value: 32.5 +/- 2.4). The class given is functional.
The target of data set [16] is T1, Prostaglandin G/H synthase 1 (Mus musculus, UniProt P22437).
T1 sequence (P22437 whole entry): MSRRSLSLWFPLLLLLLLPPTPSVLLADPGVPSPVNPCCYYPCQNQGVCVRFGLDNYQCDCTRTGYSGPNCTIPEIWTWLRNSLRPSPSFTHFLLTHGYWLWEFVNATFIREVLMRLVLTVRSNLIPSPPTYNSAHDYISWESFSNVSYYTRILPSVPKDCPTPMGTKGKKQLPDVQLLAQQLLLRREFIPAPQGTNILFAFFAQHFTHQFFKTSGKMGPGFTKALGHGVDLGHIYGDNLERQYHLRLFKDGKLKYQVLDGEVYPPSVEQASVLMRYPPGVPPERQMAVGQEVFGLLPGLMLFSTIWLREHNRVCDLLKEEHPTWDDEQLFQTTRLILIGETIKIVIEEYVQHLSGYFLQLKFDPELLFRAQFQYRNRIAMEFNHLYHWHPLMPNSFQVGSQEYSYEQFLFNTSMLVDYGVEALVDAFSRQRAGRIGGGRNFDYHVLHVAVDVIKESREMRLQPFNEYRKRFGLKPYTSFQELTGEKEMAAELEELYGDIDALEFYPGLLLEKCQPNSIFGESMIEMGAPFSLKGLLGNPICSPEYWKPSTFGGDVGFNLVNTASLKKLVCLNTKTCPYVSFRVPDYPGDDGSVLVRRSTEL
Briefly: Inhibition of COX-1 in mouse J774 cells assessed as reduction in PGE2 level using arachidonic acid as substrate preincubated for 15 mins followed by incubation with arachidonic acid for 30 mins by radio immunoassay. The class given is cell-based. A digest of the protocol: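 Murine J774 macrophages (2.5 × 10^5 cells/mL) were adhered 2 h at 37 °C and given fresh medium. Cells were pretreated with compound at 100 µM for 15 min, then incubated 30 min at 37 °C with 15 µM arachidonic acid. Supernatant PGE2 was measured by RIA as % inhibition versus control; triplicate wells, three experiments, IC50 from a sigmoidal variable-slope fit.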

The subject of data set [17] is HaCaT. As to the kind of experiment: Antiproliferative activity against human HaCaT cells at 10 uM after 24 hrs by BrdU incorporation assay. Type of data set: functional, cell-based. The method, boiled down:
as §2
Background: Incorporation of labelled thymidine or its analogues reports DNA synthesis.

The test system of data set [18] is Mus musculus. Briefly: Antinociceptive activity in CD1 albino mouse model of acetic acid-induced visceral pain assessed as number of writhes at 20 mg/kg, po pretreated for 60 mins before acetic acid challenge measured after 5 mins (reference value: 32.5 +/- 2.4). The class given is functional.

The source made the active and inactive calls.

In the case of `Cc1c(CCOCCCF)cc(-c2ccc(S(C)(=O)=O)cc2)n1-c1ccc(F)cc1`, the Activity in data set [1] is 38.1 g; in data set [2], “Non-toxic”; in data set [3], 37.1 g; in [4], 40.6 g; in [5], 24.6; in data set [6] it was 51.3 g. For the same molecule, the Activity is 53.5 g in data set [7]; “Dose-dependent effect” in data set [8]; 36.2 g in data set [9]; 2.15 mL in data set [10]; 10.7 in data set [11]; “Dose-dependent effect” in [12]. The Activity is listed as 45.4 g in data set [14], 17.7 in data set [15] and 16.9 in [18]. Also, in data set [13], the Ratio IC50 is over 14300. Further, in data set [16], the IC50 (usually the point on the concentration scale where inhibition reaches its midpoint) was over 100 µM. Further, the result in data set [17] was Active.
